Laboratory results reported in ChEMBL document CHEMBL1949525, “Boranophosphate isoster controls P2Y-receptor subtype selectivity and metabolic stability of dinucleoside polyphosphate analogues” (J Med Chem, 2012).
pEC50: −log10 of the molar value. Calls of active or inactive are those of the source. The rule behind the calls is not given here.

How the values were obtained:
[1] = Stability of the compound assessed as human e-NPP1-mediated hydrolysis at pH 8.5 after 20 mins by HPLC analysis; type: ADME; conditions: buffer, pH 8.5, 20 min; for Drug degradation: 20 min
Summary of the method: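 Human NPP1 preparation preincubated 3 min at 37 °C in 1 mM CaCl2, 200 mM NaCl, 10 mM KCl, 100 mM Tris, pH 8.5. Started with 0.2 mM dinucleotide solution (added volume) and stopped after 20 min in ice-cold perchloric acid. Neutralised with KOH, then NMP formation followed by HPLC. Percent substrate hydrolysed is the mean of two experiments run in triplicate.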

P2Y purinoceptor 1 = P2Y purinoceptor 1 (Meleagris gallopavo, UniProt P49652); experiment: Agonist activity at turkey P2Y purinoceptor 1 expressed in human 1321N1 cells assessed as increase in intracellular calcium concentration by spectrofluorimetry; type: functional, cell-based; conditions: for pEC50: read-out: EC50
P2Y purinoceptor 1, sequence (P49652 whole entry): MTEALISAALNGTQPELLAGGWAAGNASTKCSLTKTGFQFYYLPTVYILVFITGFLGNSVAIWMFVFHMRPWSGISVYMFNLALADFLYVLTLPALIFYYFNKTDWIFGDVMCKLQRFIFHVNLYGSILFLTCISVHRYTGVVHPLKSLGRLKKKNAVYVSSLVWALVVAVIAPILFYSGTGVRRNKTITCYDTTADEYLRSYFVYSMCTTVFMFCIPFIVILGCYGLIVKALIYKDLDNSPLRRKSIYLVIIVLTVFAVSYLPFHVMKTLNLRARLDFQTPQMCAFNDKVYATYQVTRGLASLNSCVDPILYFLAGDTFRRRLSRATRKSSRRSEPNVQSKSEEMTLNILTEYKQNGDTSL

P2Y purinoceptor 2 [2] = target: T1, P2Y purinoceptor 2 (Homo sapiens, UniProt P41231); experiment: Agonist activity at human P2Y purinoceptor 2 expressed in human 1321N1 cells assessed as increase in intracellular calcium concentration by spectrofluorimetry; type: functional, cell-based; conditions: for EC50: 1321-n1; for pEC50: read-out: EC50
T1 sequence (P41231 whole entry): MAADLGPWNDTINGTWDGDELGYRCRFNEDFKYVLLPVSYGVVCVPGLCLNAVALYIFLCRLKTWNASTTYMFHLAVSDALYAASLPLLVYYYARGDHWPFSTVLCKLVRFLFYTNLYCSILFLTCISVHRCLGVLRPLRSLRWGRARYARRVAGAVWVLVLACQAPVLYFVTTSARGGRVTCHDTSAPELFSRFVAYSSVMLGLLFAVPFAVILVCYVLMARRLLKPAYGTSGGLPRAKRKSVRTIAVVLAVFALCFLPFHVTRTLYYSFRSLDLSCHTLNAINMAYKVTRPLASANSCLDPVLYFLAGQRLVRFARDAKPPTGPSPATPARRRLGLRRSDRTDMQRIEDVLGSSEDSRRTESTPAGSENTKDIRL

P2Y purinoceptor 6 = P2Y purinoceptor 6 (Rattus norvegicus, UniProt Q63371); experiment: Agonist activity at rat P2Y purinoceptor 6 expressed in human 1321N1 cells assessed as increase in intracellular calcium concentration by spectrofluorimetry; type: functional, cell-based; conditions: for pEC50: read-out: EC50
P2Y purinoceptor 6, sequence (Q63371 whole entry): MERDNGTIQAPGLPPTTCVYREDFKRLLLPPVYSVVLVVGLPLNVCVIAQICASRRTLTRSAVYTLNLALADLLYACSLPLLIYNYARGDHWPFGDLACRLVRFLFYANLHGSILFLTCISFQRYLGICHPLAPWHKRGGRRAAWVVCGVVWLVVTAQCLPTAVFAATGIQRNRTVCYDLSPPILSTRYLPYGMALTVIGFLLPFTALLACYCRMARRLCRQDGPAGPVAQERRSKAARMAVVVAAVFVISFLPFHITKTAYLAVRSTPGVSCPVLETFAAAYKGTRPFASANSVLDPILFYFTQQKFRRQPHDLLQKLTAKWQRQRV
Summary of the method: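 1321N1 astrocytoma cells lacking endogenous P2Y receptors, stably transfected with turkey P2Y1, human P2Y2, human P2Y4 or rat P2Y6, grown in DMEM with 5% FBS, penicillin/streptomycin and 500 µg/mL G-418. Fura-2-loaded cell suspensions were exposed at 37 °C in 10 mM Hepes-buffered saline, pH 7.4, with 1 mM CaCl2 and 1 mM MgCl2. Peak [Ca2+]i rise by dual-excitation spectrofluorometry across concentrations; EC50 from curve fits; three experiments on separate days per subtype.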

[3] = target: P2Y purinoceptor 1 (Meleagris gallopavo) (UniProt P49652); experiment: Antagonist activity at turkey P2Y purinoceptor 1 expressed in human 1321N1 cells assessed as inhibition of 2-Sme-ADP-induced increase in intracellular calcium concentration by spectrofluorimetry; type: functional, cell-based
P2Y purinoceptor 1 (Meleagris gallopavo), sequence (P49652 whole entry): as the sequence (P49652 whole entry) above
Summary of the method: (§1)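 Fura-2-loaded 1321N1 transfectants (turkey P2Y1, human P2Y2/P2Y4, rat P2Y6) in Hepes-buffered saline, pH 7.4, at 37 °C. Analogues were tested against equimolar reference agonist: 2-MeS-ADP for P2Y1, UTP for P2Y2/4, UDP for P2Y6. Blockade of the [Ca2+]i rise was followed by dual-excitation spectrofluorometry.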

P2Y purinoceptor 2 [4] = target: T1, P2Y purinoceptor 2; experiment: Antagonist activity at human P2Y purinoceptor 2 expressed in human 1321N1 cells assessed as inhibition of UTP-induced increase in intracellular calcium concentration by spectrofluorimetry; type: functional, cell-based; summary of the method: as §1
P2Y purinoceptor 4 [5] = target: T2, P2Y purinoceptor 4 (Homo sapiens, UniProt P51582); experiment: Antagonist activity at human P2Y purinoceptor 4 expressed in human 1321N1 cells assessed as inhibition of UTP-induced increase in intracellular calcium concentration by spectrofluorimetry; type: functional, cell-based; summary of the method: as §1
T2 sequence (P51582 whole entry): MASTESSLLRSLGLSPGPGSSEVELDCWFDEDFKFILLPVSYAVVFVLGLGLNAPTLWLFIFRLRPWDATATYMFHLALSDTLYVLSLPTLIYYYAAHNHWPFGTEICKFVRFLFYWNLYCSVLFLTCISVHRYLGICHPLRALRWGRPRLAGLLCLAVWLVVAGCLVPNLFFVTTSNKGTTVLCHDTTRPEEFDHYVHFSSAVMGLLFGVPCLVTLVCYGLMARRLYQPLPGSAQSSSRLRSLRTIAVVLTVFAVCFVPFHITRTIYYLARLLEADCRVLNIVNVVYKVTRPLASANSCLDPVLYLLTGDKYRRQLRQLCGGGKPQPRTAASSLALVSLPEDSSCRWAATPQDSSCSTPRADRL

[6] = target: P2Y purinoceptor 6 (Rattus norvegicus) (UniProt Q63371); experiment: Antagonist activity at rat P2Y purinoceptor 6 expressed in human 1321N1 cells assessed as inhibition of UDP-induced increase in intracellular calcium concentration by spectrofluorimetry; type: functional, cell-based; summary of the method: as §1
P2Y purinoceptor 6 (Rattus norvegicus), sequence (Q63371 whole entry): as the sequence (Q63371 whole entry) above

P2Y purinoceptor 4 [7] = target: T2, P2Y purinoceptor 4; experiment: Agonist activity at human P2Y purinoceptor 4 expressed in human 1321N1 cells assessed as increase in intracellular calcium concentration by spectrofluorimetry; type: functional, cell-based; conditions: for EC50: 1321-n1; for pEC50: read-out: EC50
Summary of the method: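 1321N1 astrocytoma cells (no endogenous P2Y receptors) stably expressing hP2Y4, grown in DMEM with 5% FBS, penicillin/streptomycin and 500 μg/mL G-418. Fura-2-loaded cell suspensions; compounds applied at various concentrations, 37 °C, 10 mM Hepes-buffered saline pH 7.4 with 1 mM CaCl2/MgCl2. Peak [Ca2+]i rise by dual-excitation fluorometry gives EC50; UTP reference agonist; three experiments on separate days.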

| SMILES | Drug degradation [1] | pEC50 (P2Y purinoceptor 1) | pEC50 (P2Y purinoceptor 6) | Activity [3] | Activity (P2Y purinoceptor 2 [4]) | Activity (P2Y purinoceptor 4 [5]) | Activity [6] | other results |
| --- | --- | --- | --- | --- | --- | --- | --- | --- |
| Nc1ncnc2c1ncn2[C@@H]1O[C@H](COP(=O)(O)OP(=O)(O)OP(=O)(O)OP(=O)(O)OP(=O)(O)OC[C@H]2O[C@@H](n3cnc4c(N)ncnc43)[C@H](O)[C@@H]2O)[C@@H](O)[C@H]1O | – | – | – | – | – | – | – | Stability [1]: Unstable |
| BP(=O)(OP(=O)(O)OC[C@H]1O[C@@H](n2cnc3c(N)ncnc32)[C@H](O)[C@@H]1O)OP(=O)(O)OP(=O)(O)OC[C@H]1O[C@@H](n2cnc3c(N)ncnc32)[C@H](O)[C@@H]1O.CCCCN(CCCC)CCCC.CCCCN(CCCC)CCCC.CCCCN(CCCC)CCCC.CCCCN(CCCC)CCCC (stereo in doubt; 6B) | 2.1% | 5.37 | – | – | – | – | – | – |
| BP(=O)(OP(=O)(O)OC[C@H]1O[C@@H](n2ccc(=O)[nH]c2=O)[C@H](O)[C@@H]1O)OP(=O)(O)OP(=O)(O)OC[C@H]1O[C@@H](n2ccc(=O)[nH]c2=O)[C@H](O)[C@@H]1O.CCCCN(CCCC)CCCC.CCCCN(CCCC)CCCC.CCCCN(CCCC)CCCC.CCCCN(CCCC)CCCC (stereo in doubt; 7B) | 3.5% | – | 6.01 | – | – | – | – | EC50 (P2Y purinoceptor 2 [2]): Not Active |
| BP(=O)(OP(=O)(O)OC[C@H]1O[C@@H](n2cnc3c(N)ncnc32)[C@H](O)[C@@H]1O)OP(=O)(O)OP(=O)(O)OC[C@H]1O[C@@H](n2ccc(=O)[nH]c2=O)[C@H](O)[C@@H]1O.CCCCN(CCCC)CCCC.CCCCN(CCCC)CCCC.CCCCN(CCCC)CCCC.CCCCN(CCCC)CCCC (stereo in doubt; 8B) [listing 1 of 2 here] | 2.1% | 5.16 | 5.72 | – | – | – | – | pEC50 (P2Y purinoceptor 2 [2]): 4.19 |
| BP(=O)(OP(=O)(O)OC[C@H]1O[C@@H](n2cnc3c(N)ncnc32)[C@H](O)[C@@H]1O)OP(=O)(O)OP(=O)(O)OC[C@H]1O[C@@H](n2ccc(=O)[nH]c2=O)[C@H](O)[C@@H]1O.CCCCN(CCCC)CCCC.CCCCN(CCCC)CCCC.CCCCN(CCCC)CCCC.CCCCN(CCCC)CCCC (stereo in doubt; 8B) [listing 2 of 2 here] | – | – | – | inactive | inactive | inactive | inactive | – |
| BP(=O)(OP(=O)(O)OC[C@H]1O[C@@H](n2ccc(=O)[nH]c2=O)[C@H](O)[C@@H]1O)OP(=O)(O)OP(=O)(O)OC[C@H]1O[C@@H](n2cnc3c(N)ncnc32)[C@H](O)[C@@H]1O.CCCCN(CCCC)CCCC.CCCCN(CCCC)CCCC.CCCCN(CCCC)CCCC.CCCCN(CCCC)CCCC (stereo in doubt; 9B) [listing 1 of 2 here] | 3.3% | 6.09 | 4.93 | – | – | – | – | EC50 (P2Y purinoceptor 2 [2]): Not Active |
| BP(=O)(OP(=O)(O)OC[C@H]1O[C@@H](n2ccc(=O)[nH]c2=O)[C@H](O)[C@@H]1O)OP(=O)(O)OP(=O)(O)OC[C@H]1O[C@@H](n2cnc3c(N)ncnc32)[C@H](O)[C@@H]1O.CCCCN(CCCC)CCCC.CCCCN(CCCC)CCCC.CCCCN(CCCC)CCCC.CCCCN(CCCC)CCCC (stereo in doubt; 9B) [listing 2 of 2 here] | – | – | – | inactive | inactive | inactive | inactive | – |
| BP(=O)(OC[C@H]1O[C@@H](n2cnc3c(N)ncnc32)[C@H](O)[C@@H]1O)OP(=O)(O)OP(=O)(O)OC[C@H]1O[C@@H](n2cnc3c(N)ncnc32)[C@H](O)[C@@H]1O.CCCCN(CCCC)CCCC.CCCCN(CCCC)CCCC.CCCCN(CCCC)CCCC (stereo in doubt; 10A) [listing 1 of 2 here] | 0% | 6.12 | – | – | – | – | – | EC50 (P2Y purinoceptor 2 [2]): Not Active; EC50 (P2Y purinoceptor 4 [7]): Not Active; EC50 (P2Y purinoceptor 6; 1321-n1): Not Active |
| BP(=O)(OC[C@H]1O[C@@H](n2cnc3c(N)ncnc32)[C@H](O)[C@@H]1O)OP(=O)(O)OP(=O)(O)OC[C@H]1O[C@@H](n2cnc3c(N)ncnc32)[C@H](O)[C@@H]1O.CCCCN(CCCC)CCCC.CCCCN(CCCC)CCCC.CCCCN(CCCC)CCCC (stereo in doubt; 10A) [listing 2 of 2 here] | – | – | – | inactive | inactive | inactive | inactive | – |
| BP(=O)(OC[C@H]1O[C@@H](n2cnc3c(N)ncnc32)[C@H](O)[C@@H]1O)OP(=O)(O)OP(=O)(O)OC[C@H]1O[C@@H](n2cnc3c(N)ncnc32)[C@H](O)[C@@H]1O.CCCCN(CCCC)CCCC.CCCCN(CCCC)CCCC.CCCCN(CCCC)CCCC (stereo in doubt; 10B) [listing 1 of 2 here] | 4.4% | 6.10 | – | – | – | – | – | – |
| BP(=O)(OC[C@H]1O[C@@H](n2cnc3c(N)ncnc32)[C@H](O)[C@@H]1O)OP(=O)(O)OP(=O)(O)OC[C@H]1O[C@@H](n2cnc3c(N)ncnc32)[C@H](O)[C@@H]1O.CCCCN(CCCC)CCCC.CCCCN(CCCC)CCCC.CCCCN(CCCC)CCCC (stereo in doubt; 10B) [listing 2 of 2 here] | – | – | – | inactive | inactive | inactive | inactive | – |
| BP(=O)(OC[C@H]1O[C@@H](n2ccc(=O)[nH]c2=O)[C@H](O)[C@@H]1O)OP(=O)(O)OP(=O)(O)OC[C@H]1O[C@@H](n2ccc(=O)[nH]c2=O)[C@H](O)[C@@H]1O.CCCCN(CCCC)CCCC.CCCCN(CCCC)CCCC.CCCCN(CCCC)CCCC (stereo in doubt; 11A) [listing 1 of 2 here] | 0% | 5.36 | 6.14 | – | – | – | – | EC50 (P2Y purinoceptor 2 [2]): Not Active; EC50 (P2Y purinoceptor 4 [7]): Not Active |
| BP(=O)(OC[C@H]1O[C@@H](n2ccc(=O)[nH]c2=O)[C@H](O)[C@@H]1O)OP(=O)(O)OP(=O)(O)OC[C@H]1O[C@@H](n2ccc(=O)[nH]c2=O)[C@H](O)[C@@H]1O.CCCCN(CCCC)CCCC.CCCCN(CCCC)CCCC.CCCCN(CCCC)CCCC (stereo in doubt; 11A) [listing 2 of 2 here] | – | – | – | inactive | inactive | inactive | inactive | – |
| BP(=O)(OC[C@H]1O[C@@H](n2ccc(=O)[nH]c2=O)[C@H](O)[C@@H]1O)OP(=O)(O)OP(=O)(O)OC[C@H]1O[C@@H](n2ccc(=O)[nH]c2=O)[C@H](O)[C@@H]1O.CCCCN(CCCC)CCCC.CCCCN(CCCC)CCCC.CCCCN(CCCC)CCCC (stereo in doubt; 11B) | 6% | – | 6.52 | – | – | – | – | – |
| BP(=O)(OC[C@H]1O[C@@H](n2cnc3c(N)ncnc32)[C@H](O)[C@@H]1O)OP(=O)(O)OP(=O)(O)OP(=O)(O)OC[C@H]1O[C@@H](n2cnc3c(N)ncnc32)[C@H](O)[C@@H]1O.CCCCN(CCCC)CCCC.CCCCN(CCCC)CCCC.CCCCN(CCCC)CCCC.CCCCN(CCCC)CCCC (stereo in doubt; 12A) | – | – | – | inactive | inactive | inactive | inactive | – |
| BP(=O)(OC[C@H]1O[C@@H](n2cnc3c(N)ncnc32)[C@H](O)[C@@H]1O)OP(=O)(O)OP(=O)(O)OP(=O)(O)OC[C@H]1O[C@@H](n2cnc3c(N)ncnc32)[C@H](O)[C@@H]1O.CCCCN(CCCC)CCCC.CCCCN(CCCC)CCCC.CCCCN(CCCC)CCCC.CCCCN(CCCC)CCCC (stereo in doubt; 12B) [listing 1 of 2 here] | 17% | 5.16 | – | – | – | – | – | pEC50 (P2Y purinoceptor 2 [2]): 4.19 |
| BP(=O)(OC[C@H]1O[C@@H](n2cnc3c(N)ncnc32)[C@H](O)[C@@H]1O)OP(=O)(O)OP(=O)(O)OP(=O)(O)OC[C@H]1O[C@@H](n2cnc3c(N)ncnc32)[C@H](O)[C@@H]1O.CCCCN(CCCC)CCCC.CCCCN(CCCC)CCCC.CCCCN(CCCC)CCCC.CCCCN(CCCC)CCCC (stereo in doubt; 12B) [listing 2 of 2 here] | – | – | – | inactive | inactive | inactive | inactive | – |
| BP(=O)(OC[C@H]1O[C@@H](n2ccc(=O)[nH]c2=O)[C@H](O)[C@@H]1O)OP(=O)(O)OP(=O)(O)OP(=O)(O)OC[C@H]1O[C@@H](n2ccc(=O)[nH]c2=O)[C@H](O)[C@@H]1O.CCCCN(CCCC)CCCC.CCCCN(CCCC)CCCC.CCCCN(CCCC)CCCC.CCCCN(CCCC)CCCC (stereo in doubt; 13A) | 3.5% | – | 4.44 | – | – | – | – | EC50 (P2Y purinoceptor 1; 1321-n1): Not Active; pEC50 (P2Y purinoceptor 4 [7]): 5.03 |
| BP(=O)(OC[C@H]1O[C@@H](n2ccc(=O)[nH]c2=O)[C@H](O)[C@@H]1O)OP(=O)(O)OP(=O)(O)OP(=O)(O)OC[C@H]1O[C@@H](n2ccc(=O)[nH]c2=O)[C@H](O)[C@@H]1O.CCCCN(CCCC)CCCC.CCCCN(CCCC)CCCC.CCCCN(CCCC)CCCC.CCCCN(CCCC)CCCC (stereo in doubt; 13B) | 11.3% | – | 5.41 | – | – | – | – | pEC50 (P2Y purinoceptor 2 [2]): 4.61; pEC50 (P2Y purinoceptor 4 [7]): 4.77 |
